Screening results as filed in PubChem BioAssay.
Cardio protect: cardioprotection against H2O2-induced cell death, primary screen, uHTS, H9c2 cells, ATPLite luminescence; H9c2 cardiomyocytes, H2O2 injury protection, 2 h; protection from H2O2 cell death, % at 20 µM; hit rate 0.63% among 360,000; AID 588492, 2011;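 active = compounds giving at least 50% protection of heart cells from peroxide-induced death in the single-dose screen, raw or plate-pattern-corrected value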
JMJD2C inh: inhibitors of GASC-1 histone demethylase, primary screen, biochemical, fluorescence, DELFIA europium; Lysine-specific demethylase 4C (Homo sapiens), Q9H3R0; GST-JMJD2C(1-420) H3K9me3 demethylation; inhibition, % at 2.35 µM; hit rate 0.069% among 330,000;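 active = more than half of a compound's replicate wells show inhibition beyond 50%, single wells judged on their own value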;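 note: signal counts dimethyl H3K9 product captured on neutravidin plate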
Target sequence (Q9H3R0 1-420 limits assumed): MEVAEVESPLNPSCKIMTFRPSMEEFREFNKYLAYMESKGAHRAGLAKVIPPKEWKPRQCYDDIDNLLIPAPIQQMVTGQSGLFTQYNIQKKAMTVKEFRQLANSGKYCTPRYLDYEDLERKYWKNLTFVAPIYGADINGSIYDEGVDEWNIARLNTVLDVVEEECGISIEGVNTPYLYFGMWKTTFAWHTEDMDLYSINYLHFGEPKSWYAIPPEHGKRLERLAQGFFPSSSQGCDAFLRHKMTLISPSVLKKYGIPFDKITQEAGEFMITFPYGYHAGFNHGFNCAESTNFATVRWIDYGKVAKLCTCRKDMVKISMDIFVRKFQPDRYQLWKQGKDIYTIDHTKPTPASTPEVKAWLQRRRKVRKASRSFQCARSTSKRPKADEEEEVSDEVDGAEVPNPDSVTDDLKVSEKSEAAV
T cruzi repl: inhibitors of intracellular T. cruzi growth, primary screen, luminescence, NIH3T3 host cells; T. cruzi beta-gal in NIH3T3, 90 h; inhibition, % (test concentration not listed); hit rate 1.4% among 300,000; AID 1885, 2009;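 active = mean inhibition across valid replicates above about 55%, limit read from the data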;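 note: signal also drops with host cell toxicity which is not excluded here; higher percent means less beta-gal luminescence so fewer parasites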
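Incubation – ≥90 h infection period, 3 h prior cell attachment · System – NIH/3T3 fibroblasts plus reporter T. cruzi · Doses – compound pinned at 50 nL/well, DMSO · Read-out basis – percent inhibition of parasite-derived β-gal signal · Signal – luminescent β-galactosidase signal after 60 min lysis · Also added – 5000 T. cruzi trypomastigotes/well · Medium – Low-serum DMEM with 2% FBS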
PP5 primary: PP5 phosphatase inhibitors, primary screen, biochemical, fluorescence; AID 1987, 2009; hit rate 0.18% among 320,000; Serine/threonine-protein phosphatase 5 (Homo sapiens), P53041; inhibition, % at 6.7 µM; purified PP5c, OMFP substrate fluorescence;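 active = inhibition above the campaign's mean inhibition across all tested compounds plus 3 SD, cut at about 9.5% in these data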
p-CIP stab down: p/CIP-EGFP fusion destabilizers, primary screen, fluorescence, F442A cells; Q05BA5; 16 h; decrease of EGFP signal, % at 10 µM; AID 1984, 2009; hit rate 0.01% among 290,000;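 active = EGFP signal decrease of at least 30% at 10 µM or well 3 SD below plate mean, unless failing retest; inactive = the rest, including hits failing retest or dose response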
Fh CTSL1 inh: Fasciola hepatica cathepsin L1 inhibitors, primary screen, counter-screen for PFM18AAP inhibitor project, biochemical, QFRET, fluorogenic peptide substrate. recombinant F. hepatica cathepsin L1, Z-Leu-Arg-MCA fluorescence. inhibition, % at 5.96 µM. hit rate 0.49% among 300,000. AID 1906, 2009;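 active = inhibition above the mean of all tested compounds plus 3 SD, set per screening campaign, cut at about 17% in these data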
Of the large screens only hits and unclear results are named; the others gave an inactive call. Most compounds without a hit are left out; they make up all but 2.4% or so of the library.

CCc1c(C)nc(SCC(=O)NNC(=O)Cc2ccc(OC)cc2)[nH]c1=O	Fh CTSL1 inh 18
CCCCCCCCCn1c2c(c(=N)c3c1CCC3)CCC2	none
CN(Cc1ccccc1)S(=O)(=O)c1ccc(Cl)c(C(=O)OCC(=O)NC2CCS(=O)(=O)C2)c1 (configuration not stated)	none (no result: T cruzi repl, PP5 primary, p-CIP stab down, Fh CTSL1 inh)
CC(OC(=O)CCc1nc2ccccc2c(=O)[nH]1)C(=O)NC1CCCC1 (configuration not stated)	Cardio protect 55
COc1cccc(CNC(=O)CCC2CCCN(C(=O)c3ccc(OC)o3)C2)c1 (configuration not stated)	none
O=C(/C=C/NNC(=O)c1ccccc1)c1ccc(Br)cc1	Cardio protect 59.3
COc1ccc(C(C[N+](=O)[O-])c2c(C)[nH]n(-c3ccccc3)c2=O)cc1 (configuration not stated)	Fh CTSL1 inh 98
O=C(N/N=C/c1cc(Cl)ccc1O)c1ccccc1Br	Cardio protect 76.6
Oc1[nH]c2ccccc2c1N=NC(=S)N1CCOCC1	T cruzi repl 56.5
COc1ccc(/C=C/C(=O)NC(=S)NNC(=O)c2cnccn2)cc1	T cruzi repl 65
Cc1ccc2sc(N(CCN(C)C)C(=O)c3ccc4ccccc4c3)nc2c1C	none
CCC(=O)c1ccc(OCC(=O)Nc2nc(-c3cccnc3)cs2)cc1	none (no result: p-CIP stab down)
O=c1cc(CN2CCN(C/C=C/c3ccccc3)CC2)c2cc(O)ccc2o1	T cruzi repl 57.7
CC(=O)Nc1ccc(S(=O)(=O)N2CCN=C2SCc2ccc([N+](=O)[O-])cc2)cc1	none
CN(CC1CCCO1)S(=O)(=O)c1ccc(C(=O)Nc2nc(-c3ccccn3)cs2)cc1 (configuration not stated)	Cardio protect 90.1 (no result: JMJD2C inh, T cruzi repl)
COc1ccc(CC(C)Nc2cccc(SC)c2)cc1 (configuration not stated)	none (no result: PP5 primary, Fh CTSL1 inh)
CCOc1ccc(-n2c(SCc3nc(-c4ccc(C)cc4)no3)nnc2-c2ccncc2)cc1	T cruzi repl 58
N#C/C(=C\c1ccc(O)c(O)c1)C(=O)c1ccc(O)c(O)c1	Cardio protect 63.9 (no result: JMJD2C inh, T cruzi repl, p-CIP stab down)
CC(C)c1onc(C(=O)Nc2ccc3c(c2)OCO3)c1[N+](=O)[O-]	none
CN1CCN(c2ncnc3sc(-c4ccccc4)cc23)CC1	T cruzi repl 73.9
COc1ccccc1C(=O)C1CCCN(Cc2ccc(Oc3ncccn3)cc2)C1 (configuration not stated)	JMJD2C inh inconclusive, T cruzi repl 73.0
O=C(CCS(=O)(=O)c1ccccc1)Nc1nc(-c2ccccn2)cs1	Cardio protect 51.4 (no result: p-CIP stab down)
COC(=O)CCC(=O)OC1(C)C(=O)C2=CN(Cc3ccccc3)C(c3ccc(OC)cc3)=CC2=C(Br)C1=O (configuration not stated)	PP5 primary 10.2 (no result: p-CIP stab down)
Cc1ccc(NC(=O)CSCC(=O)Nc2ccccc2C(=O)NC2CC2)cc1	none (no result: JMJD2C inh, T cruzi repl, PP5 primary, p-CIP stab down, Fh CTSL1 inh)
CN(C)c1cc(Nc2ccc(O)cc2)c([N+](=O)[O-])c2nonc12	none
COC(=O)c1cc2c(ccn2-c2ccc(F)cc2)n1Cc1ccc(OC(C)=O)cc1	T cruzi repl 57.7
O=C(CP(=O)(c1ccccc1)c1ccccc1)N/N=C/c1cc(Br)cc(Br)c1O	Cardio protect 70.7
O=C(OCc1cn([C@H]2CN(C(=O)c3cccs3)[C@@H](c3ccc(Cl)cc3)C[C@@H]2O)nn1)c1ccccc1	none (no result: JMJD2C inh, T cruzi repl, PP5 primary, p-CIP stab down, Fh CTSL1 inh)
CC(C)N(CCCNC(=O)c1ccc(CS(=O)(=O)c2c(Cl)cccc2Cl)o1)Cc1ccccc1	none
CCOC(=O)c1cnc2ccc(C)cc2c1Sc1ccccc1C(=O)OC	T cruzi repl 61.4
Cc1cccc(C)c1NC(=S)N(Cc1ccccc1)Cc1cccnc1	T cruzi repl 79
Cc1nnc(NC(=O)CSc2nc(CC(C)C)nc3c2c(=O)n(C)c(=O)n3C)s1	none
O=C(CN1C2=NCCCN2c2ccccc21)c1ccc([N+](=O)[O-])cc1	T cruzi repl 59.4
COc1cc2c(cc1OC)[C@H](C)N(C(=O)NCc1ccccc1)CC2	JMJD2C inh inconclusive
COc1ccc(C2=C3C(=O)OCC3Cc3ncn(Cc4ccccc4)c32)cc1 (configuration not stated)	none (no result: T cruzi repl, p-CIP stab down, Fh CTSL1 inh)
CCN1CCN(CCNC(=O)c2ccc(/C=C3\Sc4ccccc4N(Cc4ccccc4F)C3=O)cc2)CC1	T cruzi repl 60.0
COc1ccc(Nc2nc(Nc3ccc(OC)cc3)nc(-n3[nH]c(=O)c(C)c3C)n2)cc1	Cardio protect 92.3
COC(=O)c1scc(C)c1NC(=O)c1ccccc1F	none
O=C(N/N=C/c1ccc([N+](=O)[O-])cc1)c1ccccc1OCc1ccccc1	none
Cc1ccc2sc(N(CCCN(C)C)C(=O)c3ccc(S(=O)(=O)N4CCCCCC4)cc3)nc2c1C	T cruzi repl 57 (no result: p-CIP stab down)
O=C(CCl)Nc1ccccc1C(=O)Nc1ccc2c(c1)OCO2	Fh CTSL1 inh 20.6
CCOc1ccc(Nc2oc(-c3ccc(Cl)cc3)nc2C#N)cc1	none
CCOc1cc(/C=C2\CCCc3c2nc2ccccc2c3C(=O)O)ccc1OC	none
CCn1ncc(CN2CCCC(CNC(=O)c3ccc(F)cc3)C2)c1C (configuration not stated)	T cruzi repl 73
COc1c(C)cc(C(=O)C2CCCN(C(=O)c3cc(C4CC4)[nH]n3)C2)cc1C (configuration not stated)	none
Cn1cc(CN2CCCC(CNC(=O)c3ccc4c(c3)OCO4)C2)c2ccccc21 (configuration not stated)	T cruzi repl 66
COc1ccc(CC(=O)OCC(=O)N2CCc3ccccc32)cc1OC	none (no result: JMJD2C inh, T cruzi repl, p-CIP stab down, Fh CTSL1 inh)
CCN(CC)CCNC(=O)c1cc2c(s1)-c1ccccc1SC2	T cruzi repl 55
CCOC(=O)C1=CN(Cc2ccco2)S(=O)(=O)N(CC)C1c1ccc(C(F)(F)F)cc1 (configuration not stated)	none (no result: JMJD2C inh, T cruzi repl, PP5 primary, p-CIP stab down, Fh CTSL1 inh)
c1coc(-c2nnc3sc(Cc4cccs4)nn23)c1	Cardio protect 64.8
CCNC(=S)N1CCN(c2ccc([N+](=O)[O-])cc2)CC1	none
O=C(/C=C/c1ccc(Cl)c([N+](=O)[O-])c1)Nc1cccnc1	Cardio protect 50
O=c1c2c3nc4ccccc4nc3n(/N=C/c3ccco3)c2ncn1CCC1=CCCCC1	none
O=C(Nc1cc(S(=O)(=O)Nc2ccc(Cl)cc2)ccc1O)c1ccc(S(=O)(=O)N2CCCCCC2)cc1	none
O=C(NCc1ccc(F)cc1)c1ccc(CS(=O)Cc2ccccc2Cl)o1 (configuration not stated)	none
CC(O)(c1cccnc1)c1nc(-c2cccc(C#N)c2)cs1 (configuration not stated)	none (no result: JMJD2C inh, T cruzi repl, PP5 primary, p-CIP stab down, Fh CTSL1 inh)
COc1ccccc1-c1nc(S(=O)(=O)c2ccccc2)c(N2CCCCC2)o1	none
CC(CN1CCCCC1)OC(=O)c1ccco1 (configuration not stated)	none
COc1cc(-c2nc(-c3ccccc3)c(-c3cccs3)[nH]2)cc(OC)c1OC	T cruzi repl 61.9
